# Data from ChEMBL document CHEMBL1156941, “Discovery of small molecule isozyme non-specific inhibitors of mammalian acetyl-CoA carboxylase 1 and 2” (Bioorg Med Chem Lett, 2010).
# Legend:
# Acetyl-CoA carboxylase 1 = Acetyl-CoA carboxylase 1 (Rattus norvegicus, UniProt P11497); test: Inhibition of rat liver ACC1 after 7 mins by liquid scintillation counter
# Acetyl-CoA carboxylase 2 = Acetyl-CoA carboxylase 2 (Homo sapiens, UniProt O00763); test: Inhibition of human recombinant ACC2 expressed in CHO cells after 1 hr by fluorescence reader; type: cell-based
# Outline: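 Purified recombinant human ACC2, from conditioned medium captured on avidin resin and eluted with biotin, then dialyzed. Compounds in DMSO, final DMSO 1%. Run 1 h at room temperature. ADP measured by Transcreener fluorescence polarization after a further 1 h.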
# [1] = Cmax in rat at 5 mg/kg, po; type: ADME, organism-based; design: dose 5 mg/kg, route oral; conditions: in vivo
# Outline: (§1)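 Rat pharmacokinetics. Intravenous dose 1 mg/kg, giving CL in mL/min/kg and Vdss in L/kg. Oral dose 5 mg/kg, giving Cmax in ng/mL, %F and t1/2 in h.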
# [2] = Clearance in rat at 1 mg/kg, iv; type: ADME, organism-based; design: dose 1 mg/kg, route intravenous; conditions: in vivo; outline: as §1
# [3] = Volume of distribution at steady state in rat at 1 mg/kg, iv; type: ADME, organism-based; design: dose 1 mg/kg, route intravenous; conditions: in vivo, read-out: Vdss; outline: as §1
# [4] = Oral bioavailability in rat at 5 mg/kg; type: ADME, organism-based; conditions: in vivo; outline: as §1
# [5] = Half life in rat at 5 mg/kg, po; type: ADME, organism-based; design: dose 5 mg/kg, route oral; conditions: in vivo; outline: as §1
# [6] = Volume of distribution at steady state in rat at 1 mg/kg, iv administered with methylcellulose; type: ADME, organism-based; design: dose 1 mg/kg, route intravenous; conditions: in vivo, read-out: Vdss
# [7] = Half life in rat at 1 mg/kg, iv administered with methylcellulose; type: ADME, organism-based; design: dose 1 mg/kg, route intravenous; conditions: in vivo
# [8] = Oral bioavailability in rat at 3 mg/kg administered with methylcellulose; type: ADME, organism-based; conditions: in vivo
# [9] = Clearance in Beagle dog at 1 mg/kg, iv administered with 40% PEG400 and 60% glycerol; type: ADME, organism-based, Canis lupus familiaris; design: dose 1 mg/kg, route intravenous; conditions: in vivo
# [10] = Clearance in rat at 1 mg/kg, iv administered with methylcellulose; type: ADME, organism-based; design: dose 1 mg/kg, route intravenous; conditions: in vivo
# [11] = Volume of distribution at steady state in Beagle dog at 1 mg/kg, iv administered with 40% PEG400 and 60% glycerol; type: ADME, organism-based, Canis lupus familiaris; design: dose 1 mg/kg, route intravenous; conditions: in vivo, read-out: Vdss
# [12] = Half life in Beagle dog at 1 mg/kg, iv administered with 40% PEG400 and 60% glycerol; type: ADME, organism-based, Canis lupus familiaris; design: dose 1 mg/kg, route intravenous; conditions: in vivo
# [13] = Oral bioavailability in rat at 3 mg/kg administered with lipid emulsion; type: ADME, organism-based; conditions: in vivo
# [14] = Oral bioavailability in rat at 3 mg/kg administered with spray-dried dispersion; type: ADME, organism-based; conditions: in vivo
# Sequence of Acetyl-CoA carboxylase 2 (O00763 whole entry): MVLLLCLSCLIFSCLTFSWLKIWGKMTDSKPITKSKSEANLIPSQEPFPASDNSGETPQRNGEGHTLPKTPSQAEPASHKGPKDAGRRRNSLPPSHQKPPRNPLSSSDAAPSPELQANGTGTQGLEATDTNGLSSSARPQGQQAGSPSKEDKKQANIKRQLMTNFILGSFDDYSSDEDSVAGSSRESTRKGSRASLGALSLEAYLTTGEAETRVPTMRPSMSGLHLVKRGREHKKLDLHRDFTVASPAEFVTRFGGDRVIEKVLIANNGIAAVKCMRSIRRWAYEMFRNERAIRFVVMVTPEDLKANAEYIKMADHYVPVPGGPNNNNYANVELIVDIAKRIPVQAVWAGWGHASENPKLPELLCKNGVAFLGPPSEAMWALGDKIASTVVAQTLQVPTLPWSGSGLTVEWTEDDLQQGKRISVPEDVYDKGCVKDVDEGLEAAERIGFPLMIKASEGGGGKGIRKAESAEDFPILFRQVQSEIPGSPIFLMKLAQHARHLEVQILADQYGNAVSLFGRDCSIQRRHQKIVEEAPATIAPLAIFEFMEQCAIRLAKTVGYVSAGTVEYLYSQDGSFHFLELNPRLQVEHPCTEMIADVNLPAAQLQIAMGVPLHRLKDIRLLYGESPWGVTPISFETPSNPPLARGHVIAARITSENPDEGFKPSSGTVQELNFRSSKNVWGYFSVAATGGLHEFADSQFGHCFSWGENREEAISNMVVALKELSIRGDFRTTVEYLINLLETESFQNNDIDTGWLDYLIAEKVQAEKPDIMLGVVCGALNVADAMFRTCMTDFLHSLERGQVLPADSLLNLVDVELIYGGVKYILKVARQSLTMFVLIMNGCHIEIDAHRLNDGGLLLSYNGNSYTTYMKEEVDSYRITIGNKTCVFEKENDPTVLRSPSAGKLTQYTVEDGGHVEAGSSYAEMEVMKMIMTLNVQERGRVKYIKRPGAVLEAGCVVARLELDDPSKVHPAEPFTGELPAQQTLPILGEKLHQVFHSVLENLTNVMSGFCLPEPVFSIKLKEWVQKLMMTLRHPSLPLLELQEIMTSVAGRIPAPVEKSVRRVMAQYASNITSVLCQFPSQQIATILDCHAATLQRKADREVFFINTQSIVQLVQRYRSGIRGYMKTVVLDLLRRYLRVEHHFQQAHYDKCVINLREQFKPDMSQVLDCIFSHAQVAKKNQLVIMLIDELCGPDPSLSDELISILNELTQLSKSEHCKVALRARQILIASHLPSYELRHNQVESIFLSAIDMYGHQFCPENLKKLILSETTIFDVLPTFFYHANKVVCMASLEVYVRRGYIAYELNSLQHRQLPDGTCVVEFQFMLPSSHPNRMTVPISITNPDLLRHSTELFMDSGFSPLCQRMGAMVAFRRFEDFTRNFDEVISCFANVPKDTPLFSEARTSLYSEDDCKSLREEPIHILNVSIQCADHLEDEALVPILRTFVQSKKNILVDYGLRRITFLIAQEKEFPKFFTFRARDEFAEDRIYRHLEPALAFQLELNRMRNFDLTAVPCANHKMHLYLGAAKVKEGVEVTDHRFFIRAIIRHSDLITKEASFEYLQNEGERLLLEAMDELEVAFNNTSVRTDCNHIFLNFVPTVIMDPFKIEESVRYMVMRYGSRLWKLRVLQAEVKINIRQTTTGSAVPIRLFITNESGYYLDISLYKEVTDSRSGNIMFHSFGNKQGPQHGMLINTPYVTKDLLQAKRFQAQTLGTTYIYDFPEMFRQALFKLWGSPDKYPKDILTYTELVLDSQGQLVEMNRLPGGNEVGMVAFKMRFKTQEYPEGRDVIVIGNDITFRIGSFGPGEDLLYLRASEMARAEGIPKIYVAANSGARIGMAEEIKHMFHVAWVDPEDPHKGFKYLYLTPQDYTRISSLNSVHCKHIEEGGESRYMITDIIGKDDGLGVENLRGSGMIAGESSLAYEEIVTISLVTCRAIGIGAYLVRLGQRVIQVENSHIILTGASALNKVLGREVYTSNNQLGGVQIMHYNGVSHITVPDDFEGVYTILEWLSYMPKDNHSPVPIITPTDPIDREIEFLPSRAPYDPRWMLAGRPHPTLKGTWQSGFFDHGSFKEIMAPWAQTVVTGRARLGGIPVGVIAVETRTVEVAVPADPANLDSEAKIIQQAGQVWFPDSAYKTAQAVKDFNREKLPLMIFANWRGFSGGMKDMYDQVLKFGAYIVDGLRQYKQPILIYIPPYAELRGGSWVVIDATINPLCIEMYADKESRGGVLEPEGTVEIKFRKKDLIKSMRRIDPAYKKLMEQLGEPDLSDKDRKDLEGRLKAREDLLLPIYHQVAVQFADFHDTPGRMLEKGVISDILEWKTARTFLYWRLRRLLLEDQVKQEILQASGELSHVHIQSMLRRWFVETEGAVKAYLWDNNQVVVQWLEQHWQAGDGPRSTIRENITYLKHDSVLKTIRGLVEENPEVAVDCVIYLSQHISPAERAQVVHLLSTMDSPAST
IC50 (Acetyl-CoA carboxylase 1),IC50 (Acetyl-CoA carboxylase 2),SMILES,other results
975 nM,–,Cn1cc(-c2cc3c(cn2)OC2(CCN(C(=O)c4ccc5nc(-c6ccn(C)n6)[nH]c5c4)CC2)CC3=O)cn1,–
8910 nM,–,Cc1ccc2cc(CC3CCN(C(=O)c4ccnc5ccccc45)CC3)ccc2n1,–
61 nM,–,CCOc1nccc2c1C(=O)CC1(CCN(C(=O)c3cc(C)c4[nH]ncc4c3)CC1)O2,–
–,2130 nM,O=C1CC2(CCN(C(=O)c3cccc4cn[nH]c34)CC2)Oc2ccc(Cl)cc21,–
1350 nM,–,Cc1cc(C(=O)N2CCC3(CC2)CC(=O)c2nc(N)ccc2O3)cc2cn[nH]c12,–
43 nM,11 nM,CNC(=O)c1cc2cc(C(=O)N3CCC4(CC3)CC(=O)c3c(OC)cccc3O4)ccc2[nH]1,–
7.4 nM,–,Cc1cc(C(=O)N2CCC3(CC2)CC(=O)c2cc(-c4cn[nH]c4)ccc2O3)cc2cn[nH]c12,–
13 nM,6.4 nM,Cc1noc(C)c1-c1ccc2c(c1)C(=O)CC1(CCN(C(=O)c3cc(C)c4[nH]ncc4c3)CC1)O2,–
26 nM,19 nM,COc1cccc2c1C(=O)CC1(CCN(C(=O)c3ccc4nc(-c5cccnc5)[nH]c4c3)CC1)O2,–
23 nM,98 nM,Cc1cc(C(=O)N2CCC3(CC2)CC(=O)c2c(ccnc2OCC(C)C)O3)cc2cn[nH]c12,–
2970 nM,505 nM,COc1cccc2c1C(=O)CC1(CCN(C(=O)c3ccc4nn[nH]c4c3)CC1)O2,–
42 nM,11 nM,COc1cccc2c1C(=O)CC1(CCN(C(=O)c3cc(C)c4[nH]nc(C)c4c3)CC1)O2,–
26 nM,12 nM,COc1cccc2c1C(=O)CC1(CCN(C(=O)c3ccc4[nH]c(-c5ccccn5)nc4c3)CC1)O2,–
7.5 nM,–,Cc1cc(C(=O)N2CCC3(CC2)CC(=O)c2cc(-c4cnn(C)c4)ccc2O3)cc2cn[nH]c12,–
104 nM,6.5 nM,COc1cccc2c1C(=O)CC1(CCN(C(=O)c3cc(C)c4[nH]ncc4c3)CC1)O2,–
216 nM,111 nM,COc1cccc2c1C(=O)CC1(CCN(C(=O)c3ccc4nc[nH]c4c3)CC1)O2,–
766 nM,640 nM,Cc1n[nH]c2ccc(C(=O)N3CCC4(CC3)CC(=O)c3ncccc3O4)cc12,–
220 nM,164 nM,COc1cccc2c1C(=O)CC1(CCN(C(=O)c3ccc4c(C)n[nH]c4c3)CC1)O2,–
18 nM,4.5 nM,Cc1cc(C(=O)N2CCC3(CC2)CC(=O)c2cc(-c4cc[nH]n4)ccc2O3)cc2cn[nH]c12,–
19 nM,–,COc1cccc2c1C(=O)CC1(CCN(C(=O)c3ccc4nc(-c5ccn(C)n5)[nH]c4c3)CC1)O2,–
154 nM,–,Cc1cc(C(=O)N2CCC3(CC2)CC(=O)c2ncccc2O3)cc2cn[nH]c12,–
24.6 nM,–,Cc1cc(C(=O)N2CCC3(CC2)CC(=O)c2cc(-c4cnn(C)c4)ncc2O3)cc2cn[nH]c12,–
60 nM,51 nM,COc1cccc2c1C(=O)CC1(CCN(C(=O)c3ccc4nc(-c5ccncc5)[nH]c4c3)CC1)O2,–
3380 nM,–,Cc1ccc2cc(CC3CCN(C(=O)c4cccc5cn[nH]c45)CC3)ccc2n1,Cmax [1]: 617 ng/mL; clearance [2]: 44.3 mL/min/kg; Vd [3]: 2.4 L/kg; bioavailability [4]: 45%; half-life [5]: 1.7 h

IC50 (Acetyl-CoA carboxylase 1),IC50 (Acetyl-CoA carboxylase 2),SMILES,other results
663 nM,> 1000 nM,COc1cccc2c1C(=O)CC1(CCN(C(=O)c3ccc4[nH]c(C)nc4c3)CC1)O2,–
17 nM,39 nM,Cc1ncc(-c2ccc3c(c2)C(=O)CC2(CCN(C(=O)c4cc(C)c5[nH]ncc5c4)CC2)O3)o1,–
16 nM,16 nM,COc1cccc2c1C(=O)CC1(CCN(C(=O)c3ccc4nc(-c5ccccc5)[nH]c4c3)CC1)O2,–
86 nM,–,COc1nccc2c1C(=O)CC1(CCN(C(=O)c3cc(C)c4[nH]ncc4c3)CC1)O2,–
65 nM,16 nM,COc1cccc2c1C(=O)CC1(CCN(C(=O)c3cc(C)c4[nH]c(C(N)=O)cc4c3)CC1)O2,–
12 nM,20 nM,Cc1n[nH]c2c(C)cc(C(=O)N3CCC4(CC3)CC(=O)c3c(ccnc3OC(C)C)O4)cc12,Vd [6]: 3.3 L/kg; half-life [7]: 1.4 h; bioavailability [8]: 32%; clearance [9]: 3.6 mL/min/kg; clearance [10]: 31 mL/min/kg; Vd [11]: 1.6 L/kg; half-life [12]: 6.1 h; bioavailability [13]: 8%; bioavailability [14]: 52%
18 nM,7.6 nM,Cc1cc(-c2ccc3c(c2)C(=O)CC2(CCN(C(=O)c4cc(C)c5[nH]ncc5c4)CC2)O3)n[nH]1,–
35 nM,16 nM,COc1cccc2c1C(=O)CC1(CCN(C(=O)c3ccc4[nH]c(C(N)=O)nc4c3)CC1)O2,–
–,> 1000 nM,Cc1cc(C)c2c(c1)C(=O)CC1(CCN(C(=O)c3cccc4cn[nH]c34)CC1)O2,–
182 nM,–,COc1cc2c(cn1)OC1(CCN(C(=O)c3cc(C)c4[nH]ncc4c3)CC1)CC2=O,–
–,400 nM,Cc1cc2c(cc1C)C(=O)CC1(CCN(C(=O)c3cccc4cn[nH]c34)CC1)O2,–
3010 nM,–,Cc1ccc2cc(CC3CCN(C(=O)c4cccc(-c5cc[nH]n5)c4)CC3)ccc2n1,Cmax [1]: 91.5 ng/mL; clearance [2]: 34.1 mL/min/kg; Vd [3]: 2.8 L/kg; bioavailability [4]: 7%; half-life [5]: 1.8 h
34 nM,48 nM,COc1nc(C)cc2c1C(=O)CC1(CCN(C(=O)c3cc(C)c4[nH]ncc4c3)CC1)O2,–
30 nM,4.5 nM,Cc1cc(C(=O)N2CCC3(CC2)CC(=O)c2c(ccnc2OC(C)C)O3)cc2cn[nH]c12,–
249 nM,363 nM,Cc1n[nH]c2c(C)cc(C(=O)N3CCC4(CC3)CC(=O)c3ncccc3O4)cc12,–
172 nM,126 nM,COc1cccc2c1C(=O)CC1(CCN(C(=O)c3cc(C)c4nc[nH]c4c3)CC1)O2,–
–,> 1000 nM,COc1cccc2c1C(=O)CC1(CCN(C(=O)c3cccc4cn[nH]c34)CC1)O2,–
366 nM,–,Cc1ccc2c(n1)C(=O)CC1(CCN(C(=O)c3cc(C)c4[nH]ncc4c3)CC1)O2,–
101 nM,–,COc1cccc2c1C(=O)CC1(CCN(C(=O)c3ccc4nc(-c5ccnnc5)[nH]c4c3)CC1)O2,–
19 nM,30 nM,Cc1nc(-c2ccc3c(c2)C(=O)CC2(CCN(C(=O)c4cc(C)c5[nH]ncc5c4)CC2)O3)co1,–
102 nM,151 nM,CCc1cc(C(=O)N2CCC3(CC2)CC(=O)c2c(OC)cccc2O3)cc2cn[nH]c12,–
1270 nM,–,Cc1ccc2cc(CC3CCN(C(=O)c4cccc(-c5cn[nH]c5)c4)CC3)ccc2n1,–
31 nM,6.1 nM,Cc1cc(C(=O)N2CCC3(CC2)CC(=O)c2cc(-c4ccn(C)n4)ccc2O3)cc2cn[nH]c12,–
22 nM,48 nM,Cc1cc2c(cc1C)C(=O)CC1(CCN(C(=O)c3cc(C)c4[nH]ncc4c3)CC1)O2,–
